Assay results published in ChEMBL document CHEMBL2034864, “Synthesis, characterization, antimicrobial activities and QSAR studies of some 10a-phenylbenzo[b]indeno[1,2-e][1,4]thiazin-11(10aH)-ones” (2012).
In brackets after ≈: the same amount, converted by molar mass. Activity calls are given as the source filed them. No cut-off for these calls is given here.

Assays:
Bacillus subtilis = experiment: Antibacterial activity against Bacillus subtilis MTCC 441 after 24 hrs by serial dilution technique; type: functional; settings: for MIC: Bacillus subtilis, MTCC 441, 24 h
How it was run: (§1)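 Compounds were dissolved in DMSO as stock, diluted to 100 µg/mL in Luria broth, then two-fold serially diluted from 100 to 1.56 µg/mL. Bacteria were grown in Luria broth at 37 °C, centrifuged and washed three times with PBS. They were inoculated into each dilution in triplicate and incubated 24 h at 37 °C. Growth was read visually and spectrophotometrically. Controls were penicillin, streptomycin and DMSO. MIC is in µmol/mL.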

Staphylococcus aureus = experiment: Antibacterial activity against Staphylococcus aureus MTCC 7443 after 24 hrs by serial dilution technique; type: functional; settings: for MIC: Staphylococcus aureus, MTCC 7443, 24 h; how it was run: as §1
Escherichia coli = experiment: Antibacterial activity against Escherichia coli MTCC 42 after 24 hrs by serial dilution technique; type: functional; settings: for MIC: Escherichia coli, MTCC 42, 24 h; how it was run: as §1
Pseudomonas aeruginosa = experiment: Antibacterial activity against Pseudomonas aeruginosa MTCC 7952 after 24 hrs by serial dilution technique; type: functional; settings: for MIC: Pseudomonas aeruginosa, MTCC 7952, 24 h; how it was run: as §1
Candida albicans = experiment: Antifungal activity against Candida albicans MTCC 183 after 72 hrs by serial dilution technique; type: functional
How it was run: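 Compounds were dissolved in DMSO as stock, diluted to 100 µg/mL in potato dextrose broth, then two-fold serially diluted from 100 to 1.56 µg/mL. Fungi were grown in Sabouraud dextrose broth at 28 °C: A. fumigatus for 2–3 weeks, C. albicans for 48 h. Spores were centrifuged, washed in sterile water and inoculated in triplicate, then incubated 72 h at 28 °C. MIC was assigned by CFU assay. Controls were fluconazole and DMSO.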

Aspergillus fumigatus = experiment: Antifungal activity against Aspergillus fumigatus MTCC 2550 after 72 hrs by serial dilution technique
[1] = Candida albicans, MTCC 183, 72 h
[2] = Aspergillus fumigatus, MTCC 2550, 72 h

SMILES: COc1ccc2c(c1)SC1(c3ccc(C)cc3)C(=O)c3ccccc3C1=N2 (centres undefined)
- -logMIC (Bacillus subtilis): 1.17
- MIC (Bacillus subtilis): 67.3 µM (≈ 25 µg/mL)
- -logMIC (Staphylococcus aureus): 0.87
- MIC (Staphylococcus aureus): 135 µM (≈ 50 µg/mL)
- -logMIC (Escherichia coli): 2.38
- MIC (Escherichia coli): 4.2 µM (≈ 1.56 µg/mL)
- -logMIC (Pseudomonas aeruginosa): 1.47
- MIC (Pseudomonas aeruginosa): 33.6 µM (≈ 12.5 µg/mL)
- -logMIC (Candida albicans): 1.77
- MIC (Candida albicans; [1]): 16.8 µM (≈ 6.24 µg/mL)
- -logMIC (Aspergillus fumigatus): 1.17
- MIC (Aspergillus fumigatus; [2]): 67.3 µM (≈ 25 µg/mL)

SMILES: O=C1c2ccccc2C2=Nc3ccc(Br)cc3SC12c1ccc(Cl)cc1 (centres undefined)
- -logMIC (Bacillus subtilis): 1.55
- MIC (Bacillus subtilis): 28.4 µM (≈ 12.5 µg/mL)
- -logMIC (Staphylococcus aureus): 2.15
- MIC (Staphylococcus aureus): 7.1 µM (≈ 3.13 µg/mL)
- -logMIC (Escherichia coli): 1.24
- MIC (Escherichia coli): 56.9 µM (≈ 25.1 µg/mL)
- -logMIC (Pseudomonas aeruginosa): 1.24
- MIC (Pseudomonas aeruginosa): 57 µM (≈ 25.1 µg/mL)
- -logMIC (Candida albicans): 1.55
- MIC (Candida albicans; [1]): 28.4 µM (≈ 12.5 µg/mL)
- -logMIC (Aspergillus fumigatus): 1.55
- MIC (Aspergillus fumigatus; [2]): 28.4 µM (≈ 12.5 µg/mL)

SMILES: O=C1c2ccccc2C2=Nc3ccccc3SC12c1ccc(Cl)cc1 (centres undefined)
- -logMIC (Bacillus subtilis): 1.46
- MIC (Bacillus subtilis): 34.6 µM (≈ 12.5 µg/mL)
- -logMIC (Staphylococcus aureus): 0.86
- MIC (Staphylococcus aureus): 138 µM (≈ 50.1 µg/mL)
- -logMIC (Escherichia coli): 2.37
- MIC (Escherichia coli): 4.3 µM (≈ 1.56 µg/mL)
- MIC (Candida albicans): inactive
- MIC (Aspergillus fumigatus): inactive

SMILES: Cc1ccc2c(c1)SC1(c3ccccc3)C(=O)c3ccccc3C1=N2 (centres undefined)
- -logMIC (Bacillus subtilis): 0.83
- MIC (Bacillus subtilis): 146 µM (≈ 50 µg/mL)
- -logMIC (Staphylococcus aureus): 2.35
- MIC (Staphylococcus aureus): 4.5 µM (≈ 1.54 µg/mL)
- -logMIC (Pseudomonas aeruginosa): 1.13
- MIC (Pseudomonas aeruginosa): 73.3 µM (≈ 25 µg/mL)
- -logMIC (Candida albicans): 1.44
- MIC (Candida albicans; [1]): 36.6 µM (≈ 12.5 µg/mL)
- -logMIC (Aspergillus fumigatus): 1.14
- MIC (Aspergillus fumigatus; [2]): 73.2 µM (≈ 25 µg/mL)

SMILES: COc1ccc(C23Sc4cc(Br)ccc4N=C2c2ccccc2C3=O)cc1 (centres undefined)
- -logMIC (Bacillus subtilis): 2.15
- MIC (Bacillus subtilis): 7.1 µM (≈ 3.1 µg/mL)
- -logMIC (Staphylococcus aureus): 2.15
- MIC (Staphylococcus aureus): 7.1 µM (≈ 3.1 µg/mL)
- -logMIC (Escherichia coli): 1.84
- MIC (Escherichia coli): 14.3 µM (≈ 6.24 µg/mL)
- -logMIC (Pseudomonas aeruginosa): 1.24
- MIC (Pseudomonas aeruginosa): 57.4 µM (≈ 25 µg/mL)
- -logMIC (Candida albicans): 1.84
- MIC (Candida albicans; [1]): 14.3 µM (≈ 6.24 µg/mL)
- -logMIC (Aspergillus fumigatus): 1.84
- MIC (Aspergillus fumigatus; [2]): 14.3 µM (≈ 6.24 µg/mL)

SMILES: O=C1c2ccccc2C2=Nc3ccc(Br)cc3SC12c1ccccc1 (centres undefined)
- -logMIC (Bacillus subtilis): 1.21
- MIC (Bacillus subtilis): 61.7 µM (≈ 25.1 µg/mL)
- -logMIC (Staphylococcus aureus): 0.91
- MIC (Staphylococcus aureus): 123 µM (≈ 50.1 µg/mL)
- -logMIC (Escherichia coli): 1.21
- MIC (Escherichia coli): 61.7 µM (≈ 25.1 µg/mL)
- -logMIC (Pseudomonas aeruginosa): 1.81
- MIC (Pseudomonas aeruginosa): 15.4 µM (≈ 6.26 µg/mL)
- -logMIC (Candida albicans): 1.51
- MIC (Candida albicans; [1]): 30.8 µM (≈ 12.5 µg/mL)
- -logMIC (Aspergillus fumigatus): 1.51
- MIC (Aspergillus fumigatus; [2]): 30.8 µM (≈ 12.5 µg/mL)

SMILES: O=C1c2ccccc2C2=Nc3ccccc3SC12c1ccccc1 (centres undefined)
- -logMIC (Bacillus subtilis): 1.12
- MIC (Bacillus subtilis): 76.4 µM (≈ 25 µg/mL)
- -logMIC (Staphylococcus aureus): 0.82
- MIC (Staphylococcus aureus): 153 µM (≈ 50 µg/mL)
- -logMIC (Escherichia coli): 1.42
- MIC (Escherichia coli): 38.2 µM (≈ 12.5 µg/mL)
- -logMIC (Pseudomonas aeruginosa): 1.42
- MIC (Pseudomonas aeruginosa): 38.2 µM (≈ 12.5 µg/mL)
- -logMIC (Candida albicans): 1.12
- MIC (Candida albicans; [1]): 76.4 µM (≈ 25 µg/mL)
- -logMIC (Aspergillus fumigatus): 1.12
- MIC (Aspergillus fumigatus; [2]): 76.4 µM (≈ 25 µg/mL)

SMILES: OC(Cn1cncn1)(Cn1cncn1)c1ccc(F)cc1F [FLUCONAZOLE]
- MIC (Candida albicans; [1]): 10.1 µM (≈ 3.09 µg/mL)
- MIC (Aspergillus fumigatus; [2]): 10.1 µM (≈ 3.09 µg/mL)

SMILES: CC1(C)S[C@@H]2[C@H](NC(=O)Cc3ccccc3)C(=O)N2[C@H]1C(=O)O [PENICILLIN G]
- MIC (Bacillus subtilis): 4.6 µM (≈ 1.54 µg/mL)
- MIC (Staphylococcus aureus): 4.6 µM (≈ 1.54 µg/mL)
- MIC (Escherichia coli): 37.4 µM (≈ 12.5 µg/mL)
- MIC (Pseudomonas aeruginosa): 18.7 µM (≈ 6.25 µg/mL)
